As usually defined, the EC50 is the midpoint of the concentration-response curve.

For one series, the system named is Para-influenza-3 virus. The series is described as follows: organism not typed. It counts as cell-based. The settings on record: Vero, read-out: EC50 Para-influenza-3 virus.
The next series has as its system Reovirus-1. Kind of series: organism not typed. The series is classed as cell-based. The settings on record: Vero, read-out: EC50 Reovirus-1.
Series [1] deals with HeLa cells (cervical carcinoma). Kind of series: Antiproliferative assay. It counts as cell-based, human. The method in brief:
(§1)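 Cells grown as monolayers in DMEM with 10% FBS, 2 mM L-glutamine, 100 U/ml penicillin and 100 μg/ml streptomycin at 37 °C, 5% CO2. 5000 cells/well seeded on day 0. Compound added in five 10-fold dilutions (0.01–100 μM); final DMSO ≤0.1%. Cells incubated 72 h, then MTT; absorbance converted to percentage growth vs same-plate untreated controls. Quadruplicate points in three experiments; ANOVA with Tukey post-hoc test.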

Series [2] deals with 3T3 cells (embryonal murine fibroblasts). The series is described as follows: Cytotoxic effects on embryonal murine fibroblasts 3T3. It counts as cell-based, mouse. The method in brief: as §1
Series [3] relates to all tested malignant cell lines. The series is described as follows: Cytostatic activity on the whole panel of malignant cell lines. It counts as cell-based. The method in brief: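 Malignant lines HeLa, SW620, MiaPaCa-2, HepG2 and CFPAC-1 grown as monolayers in DMEM with 10% FBS at 37 °C, 5% CO2. Plated at 5000 cells/well and exposed 72 h to five 10-fold dilutions (0.01–100 μM), with DMSO ≤0.1%. Growth read by MTT and converted to percentage growth by NIH formulas. Quadruplicate points in three experiments; ANOVA with Tukey post-hoc test.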

Series [4] has as its system African green monkey kidney epithelial cells (Vero). Conditions: alteration of normal cell morphology, listed as C00010.
For series [5], the system named is human embryonic lung cells (HEL). Kind of series: Cytostatic activity. The series is classed as cell-based. The method in brief: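 HEL cells seeded at 5 × 10^3 cells/well and allowed to proliferate 24 h. Medium with varying compound concentrations then added, and cells incubated 3 days at 37 °C. Cell number counted by Coulter counter. CC50 (50% reduction in proliferation vs untreated controls) read from plots of cell number (% of control) against concentration.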

Series [6] has as its system Madin Darby canine kidney (MDCK) cells.
The subject of series [7] is Crandell-Rees feline kidney cells (CRFK).
Series [8] concerns human cytomegalovirus (HCMV). Kind of series: Anti-HCMV activity in HEL cells, strain not told apart in the statement. The series is classed as cell-based. The settings on record: compared to compound 3.
A further series deals with Punta Toro virus. The series is described as follows: microbe, parasite or virus in culture. Conditions: Vero, read-out: EC50 Punta Toro virus. The series is classed as cell-based.

SMILES strings stand for the structures. Entries after “also recorded” stand apart in the source; their conditions may differ.

`Nc1ncnc2c1ncn2C[C@H](O)CO` [(S)-DHPA, (S)-9-(2,3-dihydroxypropyl)adenine, reference compound]: the EC50 in the series with Para-influenza-3 virus and in the series on Reovirus-1 was more than 250 µM throughout.

For `O=C1O/C(=C\Cn2cnc3cncc(Br)c32)C(OCc2ccccc2)=C1OCc1ccccc1` [Compound 1, 3,4-di-O-benzyl-5-(9-(3-bromo-1H-imidazo[4,5-c]pyridine-9-yl)ethylidene)furan-2(5H)-one], in [1], the “activity / cytostatic effects on HeLa cells (in words)” value (from here on “activity / cytostatic effects”) is given as “moderate activity”. Moreover, the “cytotoxic effects on 3T3 cells (in words)” value in [2] was “low cytotoxic effects; also recorded: moderate or low cytotoxic effects”. Moreover, the “cytostatic activity on the malignant cell line panel (in words)” value (“cytostatic activity” below) in series [3] is “weak and nonselective antiproliferative activity”.

As to `O=C1O/C(=C\Cn2cnc3c(F)nc(F)c(Cl)c32)C(OCc2ccccc2)=C1OCc1ccccc1` [Compound 2, 3,4-di-O-benzyl-5-(9-(3-chloro-2,6-difluoro-1H-imidazo[4,5-c]pyridine-9-yl)ethylidene)furan-2(5H)-one], in series [1], the “activity / cytostatic effects” value is “no cytostatic effects”. Also, the EC50 with Para-influenza-3 virus and in the series on Reovirus-1 was more than 20 µM each time. Besides, the MCC in series [4] is not below 20 µM.

Turning to `O=C1O/C(=C\Cn2cnc3c(Cl)c(F)nc(F)c32)C(OCc2ccccc2)=C1OCc1ccccc1` [Compound 3, 3,4-di-O-benzyl-5-(7-(3-chloro-2,6-difluoro-1H-imidazo[4,5-c]pyridine-7-yl)ethylidene)furan-2(5H)-one], the “activity / cytostatic effects” value in series [1] is reported as “did not show any cytostatic effects”. Besides, the “cytotoxic effects on 3T3 cells (in words)” value in [2] was “did not show any cytostatic effects”. The “cytotoxic effects on HEL cells (in words)” value in series [5] is recorded as “without cytotoxic effects; also recorded: did not show any cytostatic effects”. In addition, the EC50 with Para-influenza-3 virus and in the series with Reovirus-1 was more than 20 µM throughout. The “cytostatic effects on MDCK cells (in words)” value in series [6] is on record as “did not show any cytostatic effects”. For the same molecule, the “cytostatic effects on CRFK cells (in words)” value in series [7] was “did not show any cytostatic effects”.

For `O=C1NC(O)(CCn2cnc3cncc(Br)c32)C(OCc2ccccc2)=C1OCc1ccccc1` (centres unmarked) [Compound 6, 3,4-di-O-benzyl-5-(9-(3-bromo-1H-imidazo[4,5-c]pyridine-9-yl)ethyl)-5-hydroxy-1H-pyrrolo-2(5H)-one], the “cytotoxic effects on 3T3 cells (in words)” value in series [2] is “moderate or low cytotoxic effects”. Also, in [3], the “cytostatic activity” value is “weak and nonselective antiproliferative activity”.

Turning to `Nc1nc(F)c(Cl)c2c1ncn2CCC1(O)NC(=O)C(OCc2ccccc2)=C1OCc1ccccc1` (centres unmarked) [Compound 7, 5-(9-(6-amino-3-chloro-2-fluoro-1H-imidazo[4,5-c]pyridine-9-yl)ethyl)-3,4-di-O-benzyl-5-hydroxy-1H-pyrrolo-2(5H)-one], in series [8], the “anti-HCMV activity (in words)” value is given as “lost anti-HCMV activity; also recorded: loss of anti-HCMV activity”.

Turning to `O=C1O/C(=C\Cn2cnc3c(Cl)c(F)nc(F)c32)C(O)=C1O` [Compound 8, 5-(2-(7-chloro-4,6-difluoro-3H-imidazo[4,5-c]pyridine-3-yl)ethylidene)-3,4-dihydroxyfuran-2(5H)-one], the “anti-HCMV activity (in words)” value in [8] is “loss of anti-HCMV activity”.

On to `O=C1O/C(=C\Cn2cc(I)c3c(Cl)ncnc32)C(OCc2ccccc2)=C1OCc1ccccc1` [Compound 10, 3,4-di-O-benzyl-5-(9-(6-chloro-7-iodo-7H-pyrrolo[2,3-d]pyrimidine-9-yl)ethylidene)furan-2(5H)-one], for which the “cytostatic activity” value in series [3] was “no marked cytostatic nor antiviral activities”.

Turning to `O=C1NC(O)(/C=C\n2cc(I)c3c(Cl)ncnc32)C(OCc2ccccc2)=C1OCc1ccccc1` (centres unmarked) [Compound 12, 3,4-di-O-benzyl-5-(9-(6-chloro-7-iodo-7H-pyrrolo[2,3-d]pyrimidine-9-yl)-vinyl)-5-hydroxy-1H-pyrrolo-2(5H)-one], the “cytotoxic effects on 3T3 cells (in words)” value in series [2] is reported as “moderate or low cytotoxic effects”. In addition, the “cytostatic activity” value in series [3] is “weak and nonselective antiproliferative activity; also recorded: no marked cytostatic nor antiviral activities”.

With `O=C1O/C(=C\Cn2cnc3cc[nH]c3c2=O)C(OCc2ccccc2)=C1OCc1ccccc1` [Compound 14, 3,4-di-O-benzyl-5-(1-(3H-pyrrolo[3,2-d]pyrimidine-4(5H)-one-1-yl)ethylidene)furan-2(5H)-one], the “cytotoxic effects on 3T3 cells (in words)” value in [2] is “without cytotoxic effects”.

Take `NC(=O)c1ncn([C@@H]2O[C@H](CO)[C@@H](O)[C@H]2O)n1` [Ribavirin, reference compound]: the half-maximal effective concentration (EC50) with Reovirus-1 was more than 250 µM; with Punta Toro virus, 150 ± 141 µM.
